Test results: ChEMBL document CHEMBL1154983, “Arylpiperazine-containing pyrrole 3-carboxamide derivatives targeting serotonin 5-HT(2A), 5-HT(2C), and the serotonin transporter as a potential antidepressant” (Bioorg Med Chem Lett, 2010)
Blank lines part the entries; values can stand above or below the molecule they belong to. The source made the active and inactive calls. The calls are words filed in the database; no cut-off is given here.

Tests used:
Mus musculus [1] = assay: Antidepressant activity in mouse assessed as decrease in duration of immobility at 100 mg/kg, po during final 5 mins of the 6 mins session by forced swimming test; type: functional
How it was run: (§1)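 Mice swam 10 min in a 25-cm glass cylinder (10 cm diameter) holding 15 cm of water at 23 1 °C. Twenty-four hours later, drug was given po 60 min before retesting. Immobility (floating upright with only small movements keeping head above water) was totalled over the last 5 min of the 6-min test.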

Mus musculus [2] = assay: Antidepressant activity in mouse assessed as decrease in duration of immobility at 10 mg/kg, po during final 5 mins of the 6 mins session by forced swimming test; type: functional; how it was run: as §1
[3] = biological target: 5-hydroxytryptamine receptor 7 (Homo sapiens, UniProt P34969); assay: Inhibition of 5HT7 receptor
5-hydroxytryptamine receptor 7, sequence (P34969 whole entry): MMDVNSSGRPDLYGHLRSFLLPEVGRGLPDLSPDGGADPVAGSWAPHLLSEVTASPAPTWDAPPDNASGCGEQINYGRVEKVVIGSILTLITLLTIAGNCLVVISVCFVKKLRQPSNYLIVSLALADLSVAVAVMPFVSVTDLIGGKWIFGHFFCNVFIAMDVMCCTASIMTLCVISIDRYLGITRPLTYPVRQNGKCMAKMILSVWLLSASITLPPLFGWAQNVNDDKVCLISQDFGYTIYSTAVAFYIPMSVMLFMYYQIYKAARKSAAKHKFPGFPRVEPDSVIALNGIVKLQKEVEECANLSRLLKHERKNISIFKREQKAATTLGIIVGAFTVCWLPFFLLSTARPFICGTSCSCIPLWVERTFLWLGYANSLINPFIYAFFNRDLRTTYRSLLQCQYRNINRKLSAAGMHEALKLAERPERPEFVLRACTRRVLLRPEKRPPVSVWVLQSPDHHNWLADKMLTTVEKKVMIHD

[4] = biological target: 5-hydroxytryptamine receptor 2A (Homo sapiens, UniProt P28223); assay: Displacement of [3H]ketanserin from human recombinant 5-HT2A receptor expressed in CHO-K1 cells after 60 mins; type: cell-based
5-hydroxytryptamine receptor 2A, sequence (P28223 whole entry): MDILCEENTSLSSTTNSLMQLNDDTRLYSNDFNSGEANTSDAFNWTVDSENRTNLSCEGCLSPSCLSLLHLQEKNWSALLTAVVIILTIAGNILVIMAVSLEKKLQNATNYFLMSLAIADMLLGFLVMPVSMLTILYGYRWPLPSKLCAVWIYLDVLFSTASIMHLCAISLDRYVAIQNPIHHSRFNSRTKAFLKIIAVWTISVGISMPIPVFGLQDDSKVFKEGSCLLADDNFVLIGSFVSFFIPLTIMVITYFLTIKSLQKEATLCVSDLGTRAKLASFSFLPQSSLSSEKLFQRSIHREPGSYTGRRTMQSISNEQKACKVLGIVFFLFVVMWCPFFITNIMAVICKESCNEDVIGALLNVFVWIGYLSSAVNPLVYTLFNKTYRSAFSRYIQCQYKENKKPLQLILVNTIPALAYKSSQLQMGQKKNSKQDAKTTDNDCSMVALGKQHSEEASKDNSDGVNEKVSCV
How it was run: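 Membranes were from CHO-K1 cells stably expressing 5-HT2A. Radioligand was at 1 nM, with mianserin defining nonspecific binding. Incubation ran 60 min at 27 °C in 50 mM Tris–HCl pH 7.4 with 4 mM CaCl2 and 0.1% ascorbic acid. Harvesting was by filtration through glass-fibre filters presoaked in 0.5% PEI.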

[5] = biological target: T1, 5-hydroxytryptamine receptor 2C (Homo sapiens, UniProt P28335); assay: Displacement of [3H]mesulergine from human recombinant 5-HT2C receptor expressed in CHO-K1 cells after 60 mins by rapid filtration assay; type: cell-based
T1 sequence (P28335 whole entry): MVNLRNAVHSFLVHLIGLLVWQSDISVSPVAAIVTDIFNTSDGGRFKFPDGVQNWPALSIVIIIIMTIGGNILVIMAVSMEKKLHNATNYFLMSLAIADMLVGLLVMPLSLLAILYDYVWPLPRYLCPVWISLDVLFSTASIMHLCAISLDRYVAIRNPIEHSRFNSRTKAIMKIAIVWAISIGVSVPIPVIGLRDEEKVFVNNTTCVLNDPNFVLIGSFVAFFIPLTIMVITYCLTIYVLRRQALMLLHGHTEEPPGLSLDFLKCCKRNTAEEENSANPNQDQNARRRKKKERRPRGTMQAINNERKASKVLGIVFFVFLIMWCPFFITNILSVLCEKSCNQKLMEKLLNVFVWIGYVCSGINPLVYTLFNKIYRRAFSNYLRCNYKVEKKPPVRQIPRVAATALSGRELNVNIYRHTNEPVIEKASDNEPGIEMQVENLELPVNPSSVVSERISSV
How it was run: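 Frozen membranes were from CHO-K1 cells stably expressing human recombinant 5-HT2C, with 1.4 nM [3H]mesulergine. Buffer was 50 mM Tris–HCl pH 7.4, 4 mM CaCl2 and 0.1% ascorbic acid, with methiothepin for nonspecific binding. Incubation ran 60 min at 27 °C, stopped by rapid filtration through 0.5% PEI-presoaked glass-fibre filters.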

[6] = biological target: Sodium-dependent serotonin transporter (Homo sapiens, UniProt P31645); assay: Displacement of [3H]imipramine from human SERT expressed in HEK293 cells after 30 mins by rapid filtration assay; type: cell-based
Sodium-dependent serotonin transporter, sequence (P31645 whole entry): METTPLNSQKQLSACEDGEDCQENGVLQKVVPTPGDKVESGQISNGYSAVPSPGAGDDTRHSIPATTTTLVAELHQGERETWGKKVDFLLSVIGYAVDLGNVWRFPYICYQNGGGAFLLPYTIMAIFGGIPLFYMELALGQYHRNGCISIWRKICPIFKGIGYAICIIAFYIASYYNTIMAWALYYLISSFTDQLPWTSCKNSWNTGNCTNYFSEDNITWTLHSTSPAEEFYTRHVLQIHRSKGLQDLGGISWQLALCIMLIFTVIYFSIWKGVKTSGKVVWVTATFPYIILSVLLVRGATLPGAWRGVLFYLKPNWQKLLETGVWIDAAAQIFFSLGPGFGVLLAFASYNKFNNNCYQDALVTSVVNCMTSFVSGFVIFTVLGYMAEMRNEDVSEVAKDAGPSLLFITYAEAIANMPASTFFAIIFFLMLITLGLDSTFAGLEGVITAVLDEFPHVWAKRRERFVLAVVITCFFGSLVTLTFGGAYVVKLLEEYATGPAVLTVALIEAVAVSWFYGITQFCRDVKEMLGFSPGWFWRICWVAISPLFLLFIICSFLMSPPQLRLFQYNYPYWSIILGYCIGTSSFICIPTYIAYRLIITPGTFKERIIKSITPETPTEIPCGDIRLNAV
How it was run: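 Frozen membranes were from HEK293 cells expressing human SERT, with 4 nM [3H]imipramine in 50 mM Tris–HCl pH 7.4, 120 mM NaCl and 5 mM KCl. Unlabelled imipramine defined nonspecific binding. Incubation ran 30 min at 27 °C, terminated by rapid filtration through 0.5% PEI-presoaked glass-fibre filters.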

Mus musculus [7] = assay: Antidepressant activity in mouse assessed as decrease in duration of immobility at 50 mg/kg, po during final 5 mins of the 6 mins session by forced swimming test; type: functional, organism-based; parameters: dose 50 mg/kg
How it was run: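 Mice swim for 10 min in a 25-cm glass cylinder (10 cm diameter) holding 15 cm of water at 23 ± 1 °C. They are retested 24 h later for 6 min. Compound is suspended in 3% Tween 80 and given orally 60 min before the test. Total immobility time (floating upright, only small head-keeping movements) is scored over the last 5 min. Means ± S.E.M.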

[8] = Cmax in rat at 1 mg/kg, iv; type: ADME, organism-based; parameters: dose 1 mg/kg, route intravenous; details: in vivo
How it was run: (§2)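 Rats dosed once with the HCl salt, either i.v. at 1 mg/kg (n = 2 or 3) or orally at 5 mg/kg (n = 3). Plasma and brain levels were followed to derive Cmax, Clast, Tmax, t1/2, AUC, dose-normalised AUC, oral bioavailability (F) and the brain/plasma ratio.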

Rattus norvegicus [9] = assay: Clast in rat at 1 mg/kg, iv; type: ADME, organism-based; parameters: dose 1 mg/kg, route intravenous; details: in vivo; how it was run: as §2
[10] = Half life in rat at 1 mg/kg, iv; type: ADME, organism-based; parameters: dose 1 mg/kg, route intravenous; details: in vivo; how it was run: as §2
Rattus norvegicus [11] = assay: (§3) AUC (0 to infinity) in rat at 1 mg/kg, iv; type: ADME, organism-based, Plasma; parameters: time infinity, dose 1 mg/kg, route intravenous; details: in vivo; how it was run: as §2
Rattus norvegicus [12] = assay: Dose normalized AUC (0 to infinity) in rat at 1 mg/kg, iv; type: ADME, organism-based; parameters: dose 1 mg/kg, route intravenous; details: in vivo; how it was run: as §2
[13] = Cmax in rat at 5 mg/kg, po; type: ADME, organism-based; parameters: dose 5 mg/kg, route oral; details: in vivo; how it was run: as §2
Rattus norvegicus [14] = assay: Clast in rat at 5 mg/kg, po; type: ADME, organism-based; parameters: dose 5 mg/kg, route oral; details: in vivo; how it was run: as §2
[15] = Tmax in rat at 5 mg/kg, po; type: ADME, organism-based; parameters: dose 5 mg/kg, route oral; details: in vivo; how it was run: as §2
[16] = Elimination half life in rat at 5 mg/kg, po; type: ADME, organism-based; parameters: dose 5 mg/kg, route oral; details: in vivo, read-out: beta t1/2 (converted); how it was run: as §2
Rattus norvegicus [17] = assay: Dose normalized AUCirlf in rat at 5 mg/kg, po; type: ADME, organism-based; parameters: dose 5 mg/kg, route oral; details: in vivo; how it was run: as §2
Rattus norvegicus [18] = assay: (§4) Oral bioavailability in rat at 5 mg/kg; type: ADME, organism-based; details: in vivo; how it was run: as §2
[19] = Cmax in rat plasma; type: ADME, organism-based; how it was run: as §2
Plasma = assay: Clast in rat plasma; type: ADME, cell-free; how it was run: as §2
[20] = Tmax in rat plasma; type: ADME, cell-free; how it was run: as §2
[21] = Half life in rat plasma; type: ADME, cell-free; how it was run: as §2
[22] = AUC in rat plasma; type: ADME, cell-free; how it was run: as §2
[23] = Cmax in rat brain; type: ADME, organism-based; how it was run: as §2
Brain = assay: Clast in rat brain; type: ADME, tissue-based; details: in vivo; how it was run: as §2
[24] = Tmax in rat brain; type: ADME, tissue-based; how it was run: as §2
[25] = Half life in rat brain; type: ADME, tissue-based; how it was run: as §2
[26] = AUC in rat brain; type: ADME, tissue-based; how it was run: as §2
[27] = Ratio of drug level in brain to plasma in rat; type: ADME, cell-free; how it was run: as §2
[28] = as §3; type: ADME, organism-based, Plasma; parameters: time infinity, dose 1 mg/kg, route intravenous; details: plasma; how it was run: as §2
[29] = AUC (0 to infinity) in rat at 5 mg/kg, po; type: ADME, organism-based; parameters: time infinity, dose 5 mg/kg, route oral; details: plasma; how it was run: as §2
[30] = as §4; type: ADME, organism-based; details: in vivo; how it was run: as §2

Structure (SMILES): Cc1[nH]c(-c2ccccc2)cc1C(=O)NCCCN1CCN(c2cccc(Cl)c2Cl)CC1
- Activity (Mus musculus [1]): Active
- Activity (Mus musculus [2]): inactive

Structure (SMILES): Cc1c(C(=O)NCCCN2CCN(c3cccc(Cl)c3)CC2)cc(-c2ccccc2)n1Cc1ccccc1
- IC50 [4]: 179 nM
- IC50 [5]: 1440 nM
- IC50 [6]: 235 nM

Structure (SMILES): Cc1c(C(=O)NCCCN2CCN(c3cccc(Cl)c3)CC2)cc(-c2ccccc2)n1CC(C)C
- IC50 [4]: 333 nM
- IC50 [5]: 1600 nM
- IC50 [6]: 110 nM

Structure (SMILES): CCn1c(-c2ccccc2)cc(C(=O)NCCCN2CCN(c3cccc(C)c3C)CC2)c1C
- Activity (Mus musculus [7]): Active

Structure (SMILES): Cc1[nH]c(-c2ccccc2)cc1C(=O)NCCCN1CCN(c2cccc(Cl)c2Cl)CC1.Cl
- Cmax [8]: 690 ng/mL
- Clast (Rattus norvegicus [9]): 4 ng/mL
- half-life [10]: 1.76 h
- AUC (Rattus norvegicus [11]): 20.945 µg·min/mL
- AUC/dose (Rattus norvegicus [12]): 20.945 µg·min/mL
- Cmax [13]: 245 ng/mL
- Clast (Rattus norvegicus [14]): 1 ng/mL
- Tmax [15]: 1.17 h
- half-life [16]: 2.52 h
- AUC/dose (Rattus norvegicus [17]): 12.783 µg·min/mL
- F (Rattus norvegicus [18]): 61.03%
- Cmax [19]: 190 ng/mL
- Clast (Plasma): 100 ng/mL
- Tmax [20]: 2 h
- half-life [21]: 1.97 h
- AUC [22]: 538 ng·h/mL
- Cmax [23]: 90 ng/mL
- Clast (Brain): 60 ng/mL
- Tmax [24]: 2 h
- half-life [25]: 3.42 h
- AUC [26]: 247 ng·h/mL
- Kp [27]: 46

Structure (SMILES): Cc1c(C(=O)NCCCN2CCN(c3cccc(Cl)c3Cl)CC2)cc(-c2ccccc2)n1C.Cl
- Cmax [8]: 454 ng/mL
- Clast (Rattus norvegicus [9]): 8 ng/mL
- half-life [10]: 2.82 h
- AUC(0-inf) [28]: 312 ng·h/mL
- AUC/dose (Rattus norvegicus [12]): 18.703 µg·min/mL
- Cmax [13]: 118 ng/mL
- Clast (Rattus norvegicus [14]): 1 ng/mL
- Tmax [15]: 0.75 h
- half-life [16]: 3.14 h
- AUC(0-inf) [29]: 386 ng·h/mL
- AUC/dose (Rattus norvegicus [17]): 4.63 µg·min/mL
- bioavailability [30]: 24.8%
- Cmax [19]: 70 ng/mL
- Clast (Plasma): 40 ng/mL
- Tmax [20]: 1 h
- half-life [21]: 3.71 h
- AUC [22]: 240 ng·h/mL
- Cmax [23]: 30 ng/mL
- Clast (Brain): 20 ng/mL
- Tmax [24]: 2 h
- half-life [25]: 4.28 h
- AUC [26]: 82.7 ng·h/mL
- Kp [27]: 34.5

Further lines, with some results ahead:

- IC50 [3]: 493 nM
Structure (SMILES): Cc1c(C(=O)NCCCN2CCN(c3cccc(Cl)c3Cl)CC2)cc(-c2ccccc2)n1N1CCCCC1
- Activity (Mus musculus [1]): Active
- Activity (Mus musculus [2]): inactive

- IC50 [4]: 129 nM
- IC50 [5]: 225 nM
- IC50 [6]: 76 nM
Structure (SMILES): CCCn1c(-c2ccccc2)cc(C(=O)NCCCN2CCN(c3cccc(C)c3C)CC2)c1C

- IC50 [4]: 133 nM
- IC50 [5]: 417 nM
- IC50 [6]: 92 nM
Structure (SMILES): Cc1cccc(N2CCN(CCCNC(=O)c3cc(-c4ccccc4)n(N4CCCCC4)c3C)CC2)c1C
